Measurements as given in ChEMBL document CHEMBL2086325, “Suppression of autoimmune arthritis by Celastrus-derived Celastrol through modulation of pro-inflammatory chemokines” (Bioorg Med Chem, 2012).
Calls of active or inactive are those of the source. The calls are words filed in the database; no cut-off is given here.

Assays:
Type in all cases: functional, organism-based
Rattus norvegicus [1] = experiment: Antiarthritic effect in Lewis rat adjuvant-induced arthritis model serum assessed as reduction in GRO/KC production at 200 ug, ip starting from arthritis onset and continued uninterrupted until study end by cytokine multiplex assay
Method in brief: (§1)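 Arthritic Lewis rats (Mtb 1.5 mg s.c. in mineral oil) were given 200 μg/rat i.p. daily from onset until the day before harvest; controls received DMSO/PBS vehicle. On d 18, blood was taken by cardiac puncture after euthanasia and serum stored at −80 °C. Serum pooled from 4 rats was assayed in triplicate by multiplex.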

Rattus norvegicus [2] = experiment: Antiarthritic effect in Lewis rat adjuvant-induced arthritis model serum assessed as reduction in TNFalpha production at 200 ug, ip starting from arthritis onset and continued uninterrupted until study end by cytokine multiplex assay; method in brief: as §1
Rattus norvegicus [3] = experiment: Antiarthritic effect in Lewis rat adjuvant-induced arthritis model synovial infiltrating cells restimulated with sonicated Mtb post isolation assessed as reduction in IL6 production at 200 ug, ip starting from arthritis onset and continued uninterrupted until study end by cytokine multiplex assay
Method in brief: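 Male Lewis rats were immunized s.c. with heat-killed Mtb H37Ra (1.5 mg/rat) in mineral oil. From arthritis onset they received 200 μg/rat i.p. daily (DMSO stock diluted in PBS); controls got 1.2% DMSO in PBS. On d 18, draining lymph node or synovial-infiltrating cells were cultured at 1.5 × 10^6/well in 2% FBS medium ± sonicated Mtb (10 μg/ml) for 24 h. Supernatants were analysed by multiplex.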

Rattus norvegicus [4] = experiment: Antiarthritic effect in Lewis rat adjuvant-induced arthritis model spleen adherent cells restimulated with sonicated Mtb post isolation assessed as reduction in CCR5 expression at 200 ug, ip starting from arthritis onset and continued uninterrupted until study end by qPCR
Method in brief: (§2)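 From onset of Mtb-induced arthritis, rats received 200 μg/rat i.p. daily or vehicle. Spleen adherent cells harvested on d 18 (1.5–2.0 × 10^6 cells/well) were cultured in medium or with sonicated Mtb (10 μg/ml) for 24 h. Receptor mRNA was quantified by qPCR after TRIzol RNA isolation and cDNA synthesis, normalized to HGPRT and reported as relative message.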

Rattus norvegicus [5] = experiment: Antiarthritic effect in Lewis rat adjuvant-induced arthritis model spleen adherent cells restimulated with sonicated Mtb post isolation assessed as reduction in CXCR2 expression at 200 ug, ip starting from arthritis onset and continued uninterrupted until study end by qPCR; method in brief: as §2
Rattus norvegicus [6] = experiment: Antiarthritic effect in Lewis rat adjuvant-induced arthritis model spleen adherent cells restimulated with sonicated Mtb post isolation assessed as reduction in RANTES production at 200 ug, ip starting from arthritis onset and continued uninterrupted until study end by cytokine multiplex assay
Method in brief: (§3)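 Mtb-immunized male Lewis rats were dosed 200 μg/rat i.p. daily from arthritis onset (vehicle: 1.2% DMSO/PBS). Spleen adherent cells were prepared on d 18, plated at 1.5 × 10^6/well in 2% FBS medium and restimulated with sonicated Mtb (10 μg/ml) for 24 h. Supernatant chemokines and cytokines were measured by Luminex multiplex. Mean ± SD of triplicates from 4–5 rats.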

Rattus norvegicus [7] = experiment: Antiarthritic effect in Lewis rat adjuvant-induced arthritis model spleen adherent cells restimulated with sonicated Mtb post isolation assessed as reduction in IL-1beta production at 200 ug, ip starting from arthritis onset and continued uninterrupted until study end by cytokine multiplex assay; method in brief: as §3

Question: With `CC1=C(O)C(=O)C=C2C1=CC=C1[C@@]2(C)CC[C@@]2(C)[C@@H]3C[C@](C)(C(=O)O)CC[C@]3(C)CC[C@]12C` [CELASTROL] as the compound, how does the Activity (Rattus norvegicus [1]) read?
Answer: Its Activity is “Active”.

Question: And the Activity (Rattus norvegicus [2])?
Answer: The Activity was “Active”.

Question: What about the Activity (Rattus norvegicus [3]) of the same compound?
Answer: The Activity was “inactive”.

Question: And the Activity (Rattus norvegicus [4])?
Answer: Its Activity is “Active”.

Question: What about the Activity (Rattus norvegicus [5]) of the same compound?
Answer: The Activity was “Active”.

Question: What about the Activity (Rattus norvegicus [6]) of the same compound?
Answer: The Activity was “Active”.

Question: And the Activity (Rattus norvegicus [7])?
Answer: The Activity was “Active”.
